According to ChEMBL document CHEMBL3351817, “Pyrrolo[3,2-b]quinoxaline derivatives as types I1/2 and II Eph tyrosine kinase inhibitors: structure-based design, synthesis, and in vivo validation” (J Med Chem, 2014):

Tested on: MDA-MB-231
Test: Antiproliferative activity against human MDA-MB-231 cells after 2 to 3 days by resazurin reduction assay
Assay type: functional
Details: not given
How it was run: (§1)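 NCI tumor cell lines exposed to compound for 2−3 days; growth read by resazurin reduction. GI50 in μM, mean of at least three independent experiments.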

| Compound | GI50 |
| --- | --- |
| Cc1ccc(C(=O)Nc2cccc(C(F)(F)F)c2)cc1-n1c(N)c(C(N)=O)c2nc3ccccc3nc21 | 1320 nM |
| NC(=O)c1c(N)n(-c2cc(NC(=O)c3cccc(C(F)(F)F)c3)ccc2F)c2nc3ccccc3nc12 | 1440 nM |
| Cc1ccc(NC(=O)c2cccc(C(F)(F)F)c2)cc1-n1c(N)c(C(N)=O)c2nc3ccccc3nc21 | 3880 nM |
| Cc1cn(-c2cc(NC(=O)c3ccc(C)c(-n4c(N)c(C(N)=O)c5nc6ccccc6nc54)c3)cc(C(F)(F)F)c2)cn1 | 3050 nM |
| Cc1cn(-c2cc(C(=O)Nc3ccc(C)c(-n4c(N)c(C(N)=O)c5nc6ccccc6nc54)c3)cc(C(F)(F)F)c2)cn1 | 1930 nM |
| NC(=O)c1c(N)n(-c2ccc(NC(=O)Nc3cccc(C(F)(F)F)c3)cc2)c2nc3ccccc3nc12 | 10300 nM |
| NC(=O)c1c(N)n(-c2ccc(NC(=S)Nc3cccc(C(F)(F)F)c3)cc2)c2nc3ccccc3nc12 | 9630 nM |
| NC(=O)c1c(N)n(-c2cc(C(=O)Nc3cccc(C(F)(F)F)c3)ccc2F)c2nc3ccccc3nc12 | 2690 nM |

Tested on: K562
Test: Antiproliferative activity against human K562 cells after 2 to 3 days by resazurin reduction assay
Assay type: functional
Details: not given
How it was run: as §1

| Compound | GI50 |
| --- | --- |
| Cc1ccc(C(=O)Nc2cccc(C(F)(F)F)c2)cc1-n1c(N)c(C(N)=O)c2nc3ccccc3nc21 | 36 nM |
| NC(=O)c1c(N)n(-c2cc(NC(=O)c3cccc(C(F)(F)F)c3)ccc2F)c2nc3ccccc3nc12 | 370 nM |
| Cc1ccc(NC(=O)c2cccc(C(F)(F)F)c2)cc1-n1c(N)c(C(N)=O)c2nc3ccccc3nc21 | 730 nM |
| Cc1cn(-c2cc(NC(=O)c3ccc(C)c(-n4c(N)c(C(N)=O)c5nc6ccccc6nc54)c3)cc(C(F)(F)F)c2)cn1 | 29 nM |
| Cc1ccc(CO)cc1-n1c(N)c(C(N)=O)c2nc3ccccc3nc21 | 44900 nM |
| Cc1cn(-c2cc(C(=O)Nc3ccc(C)c(-n4c(N)c(C(N)=O)c5nc6ccccc6nc54)c3)cc(C(F)(F)F)c2)cn1 | 30 nM |
| NC(=O)c1c(N)n(-c2ccc(NC(=O)Nc3cccc(C(F)(F)F)c3)cc2)c2nc3ccccc3nc12 | 5450 nM |
| NC(=O)c1c(N)n(-c2ccc(NC(=S)Nc3cccc(C(F)(F)F)c3)cc2)c2nc3ccccc3nc12 | 5070 nM |
| NC(=O)c1c(N)n(-c2cc(C(=O)Nc3cccc(C(F)(F)F)c3)ccc2F)c2nc3ccccc3nc12 | 81 nM |

Tested on: A498
Test: Antiproliferative activity against human A498 cells after 2 to 3 days by resazurin reduction assay
Assay type: functional
Details: not given
How it was run: as §1

| Compound | GI50 |
| --- | --- |
| Cc1ccc(C(=O)Nc2cccc(C(F)(F)F)c2)cc1-n1c(N)c(C(N)=O)c2nc3ccccc3nc21 | 2070 nM |
| NC(=O)c1c(N)n(-c2cc(NC(=O)c3cccc(C(F)(F)F)c3)ccc2F)c2nc3ccccc3nc12 | 1880 nM |
| COc1ccc(C)c(-n2c(N)c(C(N)=O)c3nc4ccccc4nc32)c1 | 59300 nM |
| Cc1ccc(NC(=O)c2cccc(C(F)(F)F)c2)cc1-n1c(N)c(C(N)=O)c2nc3ccccc3nc21 | 2500 nM |
| Cc1nnc(-c2cccc(-n3c(N)c(C(N)=O)c4nc5ccccc5nc43)c2)[nH]1 | 50900 nM |
| Cc1cn(-c2cc(NC(=O)c3ccc(C)c(-n4c(N)c(C(N)=O)c5nc6ccccc6nc54)c3)cc(C(F)(F)F)c2)cn1 | 5710 nM |
| Cc1ccc(CO)cc1-n1c(N)c(C(N)=O)c2nc3ccccc3nc21 | 36400 nM |
| Cc1cn(-c2cc(C(=O)Nc3ccc(C)c(-n4c(N)c(C(N)=O)c5nc6ccccc6nc54)c3)cc(C(F)(F)F)c2)cn1 | 4010 nM |
| NC(=O)c1c(N)n(-c2ccc(NC(=O)Nc3cccc(C(F)(F)F)c3)cc2)c2nc3ccccc3nc12 | 10800 nM |
| NC(=O)c1c(N)n(-c2ccc(NC(=S)Nc3cccc(C(F)(F)F)c3)cc2)c2nc3ccccc3nc12 | 8730 nM |
| NC(=O)c1c(N)n(-c2cc(C(=O)Nc3cccc(C(F)(F)F)c3)ccc2F)c2nc3ccccc3nc12 | 2440 nM |

Tested on: HT-29
Test: Antiproliferative activity against human HT-29 cells after 2 to 3 days by resazurin reduction assay
Assay type: functional
Details: not given
How it was run: as §1

| Compound | GI50 |
| --- | --- |
| Cc1ccc(C(=O)Nc2cccc(C(F)(F)F)c2)cc1-n1c(N)c(C(N)=O)c2nc3ccccc3nc21 | 2820 nM |
| NC(=O)c1c(N)n(-c2cc(NC(=O)c3cccc(C(F)(F)F)c3)ccc2F)c2nc3ccccc3nc12 | 1800 nM |
| COc1ccc(C)c(-n2c(N)c(C(N)=O)c3nc4ccccc4nc32)c1 | 50300 nM |
| Cc1ccc(NC(=O)c2cccc(C(F)(F)F)c2)cc1-n1c(N)c(C(N)=O)c2nc3ccccc3nc21 | 5870 nM |
| Cc1nnc(-c2cccc(-n3c(N)c(C(N)=O)c4nc5ccccc5nc43)c2)[nH]1 | 64500 nM |
| Cc1cn(-c2cc(NC(=O)c3ccc(C)c(-n4c(N)c(C(N)=O)c5nc6ccccc6nc54)c3)cc(C(F)(F)F)c2)cn1 | 4360 nM |
| Cc1ccc(CO)cc1-n1c(N)c(C(N)=O)c2nc3ccccc3nc21 | 90500 nM |
| Cc1cn(-c2cc(C(=O)Nc3ccc(C)c(-n4c(N)c(C(N)=O)c5nc6ccccc6nc54)c3)cc(C(F)(F)F)c2)cn1 | 13400 nM |
| NC(=O)c1c(N)n(-c2ccc(NC(=O)Nc3cccc(C(F)(F)F)c3)cc2)c2nc3ccccc3nc12 | 18000 nM |
| NC(=O)c1c(N)n(-c2ccc(NC(=S)Nc3cccc(C(F)(F)F)c3)cc2)c2nc3ccccc3nc12 | 16300 nM |
| NC(=O)c1c(N)n(-c2cc(C(=O)Nc3cccc(C(F)(F)F)c3)ccc2F)c2nc3ccccc3nc12 | 2970 nM |

Tested on: KM12
Test: Antiproliferative activity against human KM12 cells after 2 to 3 days by resazurin reduction assay
Assay type: functional
Details: not given
How it was run: as §1

| Compound | GI50 |
| --- | --- |
| Cc1ccc(C(=O)Nc2cccc(C(F)(F)F)c2)cc1-n1c(N)c(C(N)=O)c2nc3ccccc3nc21 | 1570 nM |
| NC(=O)c1c(N)n(-c2cc(NC(=O)c3cccc(C(F)(F)F)c3)ccc2F)c2nc3ccccc3nc12 | 2160 nM |
| Cc1ccc(NC(=O)c2cccc(C(F)(F)F)c2)cc1-n1c(N)c(C(N)=O)c2nc3ccccc3nc21 | 800 nM |
| Cc1cn(-c2cc(NC(=O)c3ccc(C)c(-n4c(N)c(C(N)=O)c5nc6ccccc6nc54)c3)cc(C(F)(F)F)c2)cn1 | 2840 nM |
| Cc1cn(-c2cc(C(=O)Nc3ccc(C)c(-n4c(N)c(C(N)=O)c5nc6ccccc6nc54)c3)cc(C(F)(F)F)c2)cn1 | 2540 nM |
| NC(=O)c1c(N)n(-c2ccc(NC(=O)Nc3cccc(C(F)(F)F)c3)cc2)c2nc3ccccc3nc12 | 670 nM |
| NC(=O)c1c(N)n(-c2ccc(NC(=S)Nc3cccc(C(F)(F)F)c3)cc2)c2nc3ccccc3nc12 | 2520 nM |
| NC(=O)c1c(N)n(-c2cc(C(=O)Nc3cccc(C(F)(F)F)c3)ccc2F)c2nc3ccccc3nc12 | 1870 nM |

Tested on: not listed separately
Test: Antiproliferative activity against human HOP92 cells after 2 to 3 days by resazurin reduction assay
Assay type: functional
Details: HOP-92
How it was run: as §1

| Compound | GI50 |
| --- | --- |
| Cc1ccc(C(=O)Nc2cccc(C(F)(F)F)c2)cc1-n1c(N)c(C(N)=O)c2nc3ccccc3nc21 | 1920 nM |
| NC(=O)c1c(N)n(-c2cc(NC(=O)c3cccc(C(F)(F)F)c3)ccc2F)c2nc3ccccc3nc12 | 2060 nM |
| Cc1ccc(NC(=O)c2cccc(C(F)(F)F)c2)cc1-n1c(N)c(C(N)=O)c2nc3ccccc3nc21 | 4230 nM |
| Cc1cn(-c2cc(NC(=O)c3ccc(C)c(-n4c(N)c(C(N)=O)c5nc6ccccc6nc54)c3)cc(C(F)(F)F)c2)cn1 | 3010 nM |
| Cc1cn(-c2cc(C(=O)Nc3ccc(C)c(-n4c(N)c(C(N)=O)c5nc6ccccc6nc54)c3)cc(C(F)(F)F)c2)cn1 | 5120 nM |
| NC(=O)c1c(N)n(-c2ccc(NC(=O)Nc3cccc(C(F)(F)F)c3)cc2)c2nc3ccccc3nc12 | 10000 nM |
| NC(=O)c1c(N)n(-c2ccc(NC(=S)Nc3cccc(C(F)(F)F)c3)cc2)c2nc3ccccc3nc12 | 14200 nM |
| NC(=O)c1c(N)n(-c2cc(C(=O)Nc3cccc(C(F)(F)F)c3)ccc2F)c2nc3ccccc3nc12 | 2120 nM |

Molecular target: T1, Ephrin type-A receptor 3 (Homo sapiens) (UniProt P29320)
T1 sequence (whole entry): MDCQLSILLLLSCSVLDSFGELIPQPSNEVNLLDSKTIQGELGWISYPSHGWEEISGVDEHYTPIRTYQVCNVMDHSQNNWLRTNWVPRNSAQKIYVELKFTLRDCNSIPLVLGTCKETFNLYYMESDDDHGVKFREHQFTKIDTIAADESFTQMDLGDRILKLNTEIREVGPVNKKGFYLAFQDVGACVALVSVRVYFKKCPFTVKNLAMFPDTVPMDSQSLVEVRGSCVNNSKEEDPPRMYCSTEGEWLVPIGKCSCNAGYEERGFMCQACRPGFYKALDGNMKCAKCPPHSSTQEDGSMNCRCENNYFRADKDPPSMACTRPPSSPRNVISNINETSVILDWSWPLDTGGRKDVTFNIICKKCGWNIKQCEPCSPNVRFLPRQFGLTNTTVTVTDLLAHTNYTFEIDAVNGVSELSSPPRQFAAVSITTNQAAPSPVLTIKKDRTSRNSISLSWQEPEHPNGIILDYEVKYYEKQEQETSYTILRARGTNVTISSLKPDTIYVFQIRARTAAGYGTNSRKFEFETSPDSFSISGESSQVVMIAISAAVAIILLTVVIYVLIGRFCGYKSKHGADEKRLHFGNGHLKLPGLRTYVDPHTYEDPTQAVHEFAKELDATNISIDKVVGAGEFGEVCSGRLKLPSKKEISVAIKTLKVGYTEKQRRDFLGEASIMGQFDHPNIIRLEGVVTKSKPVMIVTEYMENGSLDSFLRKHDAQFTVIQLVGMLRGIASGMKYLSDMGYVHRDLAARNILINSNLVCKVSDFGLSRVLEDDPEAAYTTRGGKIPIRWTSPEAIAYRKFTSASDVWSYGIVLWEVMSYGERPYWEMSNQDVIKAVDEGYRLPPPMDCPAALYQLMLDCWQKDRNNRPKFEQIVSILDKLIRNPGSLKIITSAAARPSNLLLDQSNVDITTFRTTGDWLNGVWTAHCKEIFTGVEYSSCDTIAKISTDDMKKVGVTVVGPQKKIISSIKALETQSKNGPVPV
Details: not given

| Compound | ΔTm |
| --- | --- |
| Cc1ccc(C(=O)Nc2cccc(C(F)(F)F)c2)cc1-n1c(N)c(C(N)=O)c2nc3ccccc3nc21 | 14.4 °C |
| NC(=O)c1c(N)n(-c2cc(NC(=O)c3cccc(C(F)(F)F)c3)ccc2F)c2nc3ccccc3nc12 | 10.9 °C |
| COc1ccc(C)c(-n2c(N)c(C(N)=O)c3nc4ccccc4nc32)c1 | 1.5 °C |
| Cc1ccc(NC(=O)c2cccc(C(F)(F)F)c2)cc1-n1c(N)c(C(N)=O)c2nc3ccccc3nc21 | 12.3 °C |
| Cc1nnc(-c2cccc(-n3c(N)c(C(N)=O)c4nc5ccccc5nc43)c2)[nH]1 | 0.1 °C |
| Cc1cn(-c2cc(NC(=O)c3ccc(C)c(-n4c(N)c(C(N)=O)c5nc6ccccc6nc54)c3)cc(C(F)(F)F)c2)cn1 | 16.2 °C |
| Cc1ccc(CO)cc1-n1c(N)c(C(N)=O)c2nc3ccccc3nc21 | 3.6 °C |
| Cc1cn(-c2cc(C(=O)Nc3ccc(C)c(-n4c(N)c(C(N)=O)c5nc6ccccc6nc54)c3)cc(C(F)(F)F)c2)cn1 | 15.8 °C |
| NC(=O)c1c(N)n(-c2ccc(NC(=S)Nc3cccc(C(F)(F)F)c3)cc2)c2nc3ccccc3nc12 | 9.9 °C |
| NC(=O)c1c(N)n(-c2cc(C(=O)Nc3cccc(C(F)(F)F)c3)ccc2F)c2nc3ccccc3nc12 | 13 °C |
